Source: ChEMBL document CHEMBL1132760, “Coumarin inhibitors of gyrase B with N-propargyloxy-carbamate as an effective pyrrole bioisostere” (2000)
In brackets after ≈: the same amount, converted by molar mass.

Tests used:
Streptococcus pyogenes = assay: Antibacterial activity tested against Streptococcus pyogenes 02AIUC1; format: functional
Outline: (§1)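 MIC by 2-fold broth microdilution, read after 24 h incubation; strain resistance phenotypes noted.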

[1] = tested on: Staphylococcus epidermidis; assay: Antibacterial activity against oxacillin resistant Staphylococcus epidermidis 012GO42; format: functional
Outline: (§2)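 MIC read after 24 h incubation by two-fold broth microdilution. Strains are tested with their labelled resistance phenotypes (ofloxacin, oxacillin, erythromycin, novobiocin, teicoplanin or vancomycin resistance, as given in each strain designation).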

Staphylococcus aureus [2] = assay: Antibacterial activity against Staphylococcus aureus 011HT3; format: functional; outline: as §1
[3] = In vitro activity against Staphylococcus aureus DNA gyrase subunit B supercoiling, expressed as IC50 novobiocin / IC50 compound; format: functional
Enterococcus faecium = assay: Antibacterial activity against vancomycin, teicoplanin, erythromycin resistant Enterococcus faecium; format: functional; outline: as §2
Staphylococcus aureus [4] = assay: Antibacterial activity tested against novobiocin resistant Staphylococcus aureus 011HT1; format: functional; outline: as §1
Staphylococcus aureus [5] = assay: Antibacterial activity against ofloxacin,oxacillin,erythromycin resistant Staphylococcus aureus 011GO64.; format: functional; outline: as §2
Escherichia coli = assay: In vitro activity against Escherichia coli DNA gyrase subunit B supercoiling, expressed as IC50 novobiocin / IC50 compound; format: functional
[6] = tested on: DNA gyrase (Staphylococcus aureus); assay: In vitro activity against Staphylococcus aureus DNA gyrase supercoiling, expressed as IC50 novobiocin / IC50 compound

Structure (SMILES)	MIC (Streptococcus pyogenes) [µg/mL]	MIC [1] [µg/mL]	MIC (Staphylococcus aureus [2]) [µg/mL]	Ratio [3]	MIC (Enterococcus faecium) [µg/mL]	MIC (Staphylococcus aureus [4]) [µg/mL]	MIC (Staphylococcus aureus [5]) [µg/mL]	Ratio (Escherichia coli)	Ratio [6]
C#CCONC(=O)O[C@H]1[C@@H](O)[C@H](Oc2ccc3c(O)c(/C(C)=N/OCc4ccsc4)c(=O)oc3c2C)OC(C)(C)[C@@H]1OC	0.15 (≈ 0.243 µM)	< 0.04	< 0.04	1.3	0.6 (≈ 0.973 µM)	2.5 (≈ 4.05 µM)	–	–	–
C#CCONC(=O)O[C@H]1[C@@H](O)[C@H](Oc2ccc3c(=O)c(C(=O)NOCC)c(O)oc3c2C)OC(C)(C)[C@@H]1OC	0.15 (≈ 0.272 µM)	0.6 (≈ 1.09 µM)	< 0.04	5.6	0.6 (≈ 1.09 µM)	1.2 (≈ 2.18 µM)	0.08 (≈ 0.145 µM)	–	–
C#CCONC(=O)O[C@H]1[C@@H](O)[C@H](Oc2ccc3c(O)c(/C(C)=N/OCCN4CCOCC4)c(=O)oc3c2C)OC(C)(C)[C@@H]1OC	1.2 (≈ 1.89 µM)	0.15 (≈ 0.237 µM)	0.15 (≈ 0.237 µM)	4	20 (≈ 31.6 µM)	5 (≈ 7.89 µM)	0.6 (≈ 0.947 µM)	–	–
C#CCNC(=O)O[C@H]1[C@@H](O)[C@H](Oc2ccc3c(=O)c(C(=O)OCC)c(O)oc3c2C)OC(C)(C)[C@@H]1OC	> 40	20 (≈ 38.5 µM)	40 (≈ 77 µM)	–	> 40	> 40	–	0.38	–
C#CCONC(=O)O[C@H]1[C@@H](O)[C@H](Oc2ccc3c(=O)c(/C(C)=N/OC)c(O)oc3c2C)OC(C)(C)[C@@H]1OC	0.6 (≈ 1.12 µM)	0.08 (≈ 0.15 µM)	0.15 (≈ 0.281 µM)	12.5	2.5 (≈ 4.68 µM)	5 (≈ 9.35 µM)	0.15 (≈ 0.281 µM)	–	–
C#CCONC(=O)O[C@H]1[C@@H](O)[C@H](Oc2ccc3c(O)c(C(=O)NCCN4CCOCC4)c(=O)oc3c2C)OC(C)(C)[C@@H]1OC	1.2 (≈ 1.94 µM)	0.08 (≈ 0.129 µM)	< 0.04	2.6	2.5 (≈ 4.03 µM)	1.2 (≈ 1.94 µM)	0.08 (≈ 0.129 µM)	–	–
C#CCONC(=O)O[C@H]1[C@@H](O)[C@H](Oc2ccc3c(O)c(C(C)=O)c(=O)oc3c2C)OC(C)(C)[C@@H]1OC	0.3 (≈ 0.593 µM)	< 0.04	< 0.04	8.1	1.2 (≈ 2.37 µM)	2.5 (≈ 4.95 µM)	0.6 (≈ 1.19 µM)	–	–
CO[C@@H]1[C@@H](OC(=O)c2ccc(C)[nH]2)[C@@H](O)[C@H](Oc2ccc3c(O)c(C(C)=O)c(=O)oc3c2C)OC1(C)C	0.3 (≈ 0.582 µM)	–	< 0.04	–	2.5 (≈ 4.85 µM)	5 (≈ 9.7 µM)	–	2	–
CCONC(=O)OC1[C@@H](O)[C@H](Oc2ccc3c(O)c(C(=O)OCC)c(=O)oc3c2C)OC(C)(C)[C@@H]1OC (single isomer, unassigned)	40 (≈ 76.1 µM)	> 40	20 (≈ 38.1 µM)	–	> 40	> 40	–	2	–
CC#CCONC(=O)O[C@H]1[C@@H](O)[C@H](Oc2ccc3c(=O)c(C(=O)OCC)c(O)oc3c2C)OC(C)(C)[C@@H]1OC	> 40	10 (≈ 18.2 µM)	10 (≈ 18.2 µM)	–	> 40	> 40	40 (≈ 72.8 µM)	–	0.5
CCOC(=O)c1c(O)oc2c(C)c(O[C@@H]3OC(C)(C)[C@H](OC)[C@@H](OC(=O)NC(C)C)[C@H]3O)ccc2c1=O	> 40	> 40	> 40	–	> 40	> 40	–	0.025	–
C=CCONC(=O)O[C@H]1[C@@H](O)[C@H](Oc2ccc3c(=O)c(C(=O)OCC)c(O)oc3c2C)OC(C)(C)[C@@H]1OC	20 (≈ 37.2 µM)	20 (≈ 37.2 µM)	10 (≈ 18.6 µM)	–	> 40	> 40	20 (≈ 37.2 µM)	2	–
CCOC(=O)c1c(O)oc2c(C)c(O[C@@H]3OC(C)(C)[C@H](OC)[C@@H](OC(=O)NOC)[C@H]3O)ccc2c1=O	> 40	> 40	> 40	–	> 40	> 40	–	0.66	–
C#CCONC(=O)O[C@H]1[C@@H](O)[C@H](Oc2ccc3c(=O)c(C(=O)NOC)c(O)oc3c2C)OC(C)(C)[C@@H]1OC	0.6 (≈ 1.12 µM)	0.08 (≈ 0.149 µM)	0.08 (≈ 0.149 µM)	11.1	2.5 (≈ 4.66 µM)	10 (≈ 18.6 µM)	0.6 (≈ 1.12 µM)	–	–
CCOC(=O)c1c(O)oc2c(C)c(O[C@@H]3OC(C)(C)[C@H](OC)[C@@H](OC(=O)NOC(C)C)[C@H]3O)ccc2c1=O	> 40	> 40	> 40	–	> 40	> 40	–	2	–
CCOC(=O)c1c(O)oc2c(C)c(O[C@@H]3OC(C)(C)[C@H](OC)[C@@H](OC(=O)c4ccc(C)[nH]4)[C@H]3O)ccc2c1=O	0.3 (≈ 0.55 µM)	–	0.3 (≈ 0.55 µM)	–	5 (≈ 9.17 µM)	> 20	–	3.1	–
C#CCONC(=O)O[C@H]1[C@@H](O)[C@H](Oc2ccc3c(=O)c(/C(C)=N/OCC)c(O)oc3c2C)OC(C)(C)[C@@H]1OC	0.6 (≈ 1.09 µM)	0.15 (≈ 0.273 µM)	0.08 (≈ 0.146 µM)	8.3	1.2 (≈ 2.19 µM)	2.5 (≈ 4.56 µM)	0.15 (≈ 0.273 µM)	–	–
C#CCONC(=O)O[C@H]1[C@@H](O)[C@H](Oc2ccc3c(O)c(C(=O)Nc4cccnc4)c(=O)oc3c2C)OC(C)(C)[C@@H]1OC	0.08 (≈ 0.137 µM)	< 0.04	< 0.04	0.67	0.6 (≈ 1.03 µM)	1.2 (≈ 2.06 µM)	–	–	–
C#CCONC(=O)O[C@H]1[C@@H](O)[C@H](Oc2ccc3c(O)c(C(=O)NCCO)c(=O)oc3c2C)OC(C)(C)[C@@H]1OC	0.6 (≈ 1.09 µM)	< 0.04	< 0.04	2.6	1.2 (≈ 2.18 µM)	1.2 (≈ 2.18 µM)	0.08 (≈ 0.145 µM)	–	–
C#CCONC(=O)O[C@H]1[C@@H](O)[C@H](Oc2ccc3c(O)c(C(=O)NOCC=C(C)C)c(=O)oc3c2C)OC(C)(C)[C@@H]1OC	0.08 (≈ 0.135 µM)	0.15 (≈ 0.254 µM)	< 0.04	2	0.3 (≈ 0.508 µM)	0.6 (≈ 1.02 µM)	–	–	–
CO[C@@H]1[C@@H](OC(N)=O)[C@@H](O)[C@H](Oc2ccc3c(O)c(NC(=O)c4ccc(O)c(CC=C(C)C)c4)c(=O)oc3c2C)OC1(C)C [NOVOBIOCIN]	0.3 (≈ 0.49 µM)	< 0.04	< 0.04	–	0.6 (≈ 0.979 µM)	10 (≈ 16.3 µM)	–	–	–
CO[C@@H]1[C@@H](OC(=O)c2ccc(C)[nH]2)[C@@H](O)[C@H](Oc2ccc3c(O)c(C(N)=O)c(=O)oc3c2C)OC1(C)C	0.15 (≈ 0.29 µM)	–	< 0.04	–	2.5 (≈ 4.84 µM)	2.5 (≈ 4.84 µM)	–	1.67	–
CO/N=C(\C)c1c(O)oc2c(C)c(O[C@@H]3OC(C)(C)[C@H](OC)[C@@H](OC(=O)c4ccc(C)[nH]4)[C@H]3O)ccc2c1=O	0.3 (≈ 0.551 µM)	–	0.15 (≈ 0.275 µM)	–	10 (≈ 18.4 µM)	40 (≈ 73.5 µM)	–	3.3	–
C#CCONC(=O)O[C@H]1[C@@H](O)[C@H](Oc2ccc3c(=O)c(C(=O)OCC)c(O)oc3c2C)OC(C)(C)[C@@H]1OC	20 (≈ 37.3 µM)	0.3 (≈ 0.56 µM)	1.2 (≈ 2.24 µM)	–	10 (≈ 18.7 µM)	> 40	2.5 (≈ 4.67 µM)	5.6	–
C#CCONC(=O)O[C@H]1[C@@H](O)[C@H](Oc2ccc3c(O)c(C(N)=O)c(=O)oc3c2C)OC(C)(C)[C@@H]1OC	0.6 (≈ 1.18 µM)	< 0.04	< 0.04	–	0.08 (≈ 0.158 µM)	0.3 (≈ 0.592 µM)	–	1	–
C#CCONC(=O)O[C@H]1[C@@H](O)[C@H](Oc2ccc3c(=O)c(/C(C)=N/OCOCCOC)c(O)oc3c2C)OC(C)(C)[C@@H]1OC	0.6 (≈ 0.986 µM)	1.2 (≈ 1.97 µM)	0.08 (≈ 0.131 µM)	4	5 (≈ 8.22 µM)	10 (≈ 16.4 µM)	0.6 (≈ 0.986 µM)	–	–
CCOC(=O)c1c(O)oc2c(C)c(O[C@@H]3OC(C)(C)[C@H](OC)[C@@H](OC(N)=O)[C@H]3O)ccc2c1=O	> 40	–	> 40	–	> 40	> 40	–	1.6	–
C=CCNC(=O)O[C@H]1[C@@H](O)[C@H](Oc2ccc3c(=O)c(C(=O)OCC)c(O)oc3c2C)OC(C)(C)[C@@H]1OC	> 40	20 (≈ 38.3 µM)	> 40	–	> 40	> 40	–	0.38	–
